This is an account of results in ChEMBL document CHEMBL1132214, “Synthesis, mode of action, and biological activities of rebeccamycin bromo derivatives” (J Med Chem, 1999).

Converted amounts (≈) assume the structure as drawn.

Assay [1] has as its system P388. Put plainly: Compound was tested for drug bound to whole cells (P388 leukemia) before centrifugation at 320 nm. Type of assay: functional, Mus musculus. In a few lines:
(§1)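 Exponentially growing P388 cells (1.5 × 10^6 per mL) incubated with drug, usually 100 µM, for 30 min at 37 °C. Excitation 320 nm, emission 400–600 nm. Whole-cell spectrum read before centrifugation. Pellet spectrum read after one HBSS wash and resuspension in drug-free buffer. Intensities expressed relative to free rebeccamycin; fraction change is whole-cell versus free drug.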

Assay [2] has as its system P388. Put plainly: Compound was tested for drug bound to cell pellet (P388 leukemia) after centrifugation at 320 nm. It counts as functional, Mus musculus. In outline:
as §1

A further assay deals with P388CPT5. Put plainly: In vitro inhibitory concentration against murine P388CPT5 leukemia cell proliferation. It counts as functional, cell-based. The following applies: Mus musculus. In outline: (§2)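 Murine P388 leukemia cells, or the camptothecin-resistant P388CPT5 subline, exposed 96 h at 37 °C to a range of drug concentrations. Viability scored by neutral red staining. IC50 taken as the concentration giving 50% growth inhibition.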

A further assay concerns Bacillus cereus. Put plainly: Compound was tested for antimicrobial activity against a gram-positive bacterium Bacillus cereus. Type of assay: functional. In outline:
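Bacillus cereus ATCC 14579 in Mueller-Hinton broth, pH 7.4, incubated 24 h at 27 °C. Compounds diluted in DMSO over 12 tubes spanning 100 to 0.05 µg/mL. MIC read from the dilution series.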

For assay [3], the system named is CEM-SS. Put plainly: Compound was tested for anti-HIV activity in HIV -I Lai infected CEM-SS cells. It counts as functional, cell-based. The following applies: Homo sapiens. In a few lines:
(§3)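 CEM-SS cells kept at 37 °C, 5% CO2 in RPMI 1640 with 10% decomplemented FBS, infected with HIV-1 Lai. Antiviral IC50 from reverse transcriptase activity of virus particles released into the medium. Cytotoxicity (CC50) measured in parallel. Selectivity index = CC50/IC50.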

Assay [4] relates to P388. The assay can be described thus: Fraction change in percent is observed. It counts as functional, Mus musculus. In outline:
as §1

The subject of assay [5] is P388. The assay can be described thus: In vitro inhibitory concentration against murine P388 leukemia cell proliferation. It counts as functional, cell-based. The following applies: Mus musculus. In outline:
as §2

Assay [6] has as its system CEM-SS. Put plainly: The cytotoxicity was evaluated in HIV -I Lai infected CEM-SS cells. It counts as functional. To be noted: Homo sapiens. In outline:
as §3

The test system of assay [7] is DNA topoisomerase 1 (Bos taurus). The assay can be described thus: Compound was tested for anti microbial activity against topoisomerase I.
Assay [8] relates to CEM-SS. The assay can be described thus: Selective Index of against HIV -I Lai infected CEM-SS cells. Type of assay: functional, Homo sapiens. In a few lines: as §3
In assay [9] the test system is P388. Put plainly: (§4) Ratio of IC50 of p388 and p388CPT5 cell lines. It counts as functional, Mus musculus. In outline:
(§5)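 Murine P388 leukaemia cells and camptothecin-resistant P388CPT5 cells were exposed to graded drug concentrations for 96 h at 37 °C. Viability was read by neutral red staining and the 50% growth-inhibitory concentration (IC50) taken for each line. The resistance ratio is IC50(P388CPT5)/IC50(P388).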

Assay [10] is described as follows: as §4. Type of assay: functional. In a few lines: as §5
Assay [11] concerns the target T1, DNA topoisomerase 1 (Mus musculus) (UniProt Q04750).
T1 sequence (whole entry): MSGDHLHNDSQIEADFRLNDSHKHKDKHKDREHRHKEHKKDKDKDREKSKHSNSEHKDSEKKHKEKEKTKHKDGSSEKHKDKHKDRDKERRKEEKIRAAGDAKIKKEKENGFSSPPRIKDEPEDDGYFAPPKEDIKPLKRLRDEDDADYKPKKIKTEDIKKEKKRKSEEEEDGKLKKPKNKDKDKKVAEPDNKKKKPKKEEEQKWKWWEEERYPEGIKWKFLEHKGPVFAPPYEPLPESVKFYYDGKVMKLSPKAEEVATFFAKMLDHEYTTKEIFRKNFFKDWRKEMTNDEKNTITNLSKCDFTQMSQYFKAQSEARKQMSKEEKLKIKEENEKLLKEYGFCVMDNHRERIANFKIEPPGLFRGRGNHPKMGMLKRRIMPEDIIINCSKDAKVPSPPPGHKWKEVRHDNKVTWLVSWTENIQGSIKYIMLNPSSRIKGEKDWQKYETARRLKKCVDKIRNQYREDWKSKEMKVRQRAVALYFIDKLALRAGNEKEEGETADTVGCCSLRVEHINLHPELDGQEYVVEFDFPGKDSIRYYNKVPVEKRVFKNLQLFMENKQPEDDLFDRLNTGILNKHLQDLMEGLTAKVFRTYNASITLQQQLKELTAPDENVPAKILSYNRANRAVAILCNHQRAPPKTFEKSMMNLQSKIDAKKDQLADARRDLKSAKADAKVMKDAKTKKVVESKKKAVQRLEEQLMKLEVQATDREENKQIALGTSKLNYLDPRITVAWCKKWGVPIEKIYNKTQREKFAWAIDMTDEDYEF

A word on the IC50: it is the point on the concentration scale where inhibition reaches its midpoint. Usually CC50 stands for the concentration that lowers cell viability or growth by half. With `COC1C(CO)OC(n2c3ccc(Br)cc3c3c4c(c5c6cc(Br)ccc6[nH]c5c32)C(=O)NC4=O)C(O)C1O` (configuration not stated), the “Whole-cell fluorescence relative to free drug” value in the assay on P388 [1] is 0.15. Also, the Activity with P388 [2] worked out at 0.08. Moreover, the IC50 with P388CPT5 is more than 15 µM; with CEM-SS [3], 70 nM; in the assay with P388 [5], 260 nM. In addition, the MIC against Bacillus cereus stood at 19 µM (≈ 12.5 µg/mL); in assay [7] it was 150 nM (≈ 0.0989 µg/mL). The Fraction change in the assay with P388 [4] was 46%. This compound also registered a CC50 in the assay with CEM-SS [6] of 0.34 µM. Also, in the assay with CEM-SS [8], the Selectivity index was found to be 4.8. Besides, in the assay on P388 [9], the Ratio was more than 58.
Consider `CC[C@@]1(O)C(=O)OCc2c1cc1n(c2=O)Cc2cc3ccccc3nc2-1` [CAMPTOTHECIN], for which the IC50 stood at 2.8 µM in the assay on P388CPT5 and 32 nM in the assay on P388 [5]. In addition, in [10], the Ratio was found to be 87.5. This compound had an MIC in [11] of 86 nM (≈ 0.03 µg/mL).
Consider `CO[C@H]1[C@H](O)[C@@H](O)[C@H](n2c3ccccc3c3c4c(c5c6ccccc6[nH]c5c32)C(=O)NC4=O)O[C@@H]1CO`, for which the “Whole-cell fluorescence relative to free drug” value in the assay with P388 [1] is 0.38. Besides, the Activity in the assay on P388 [2] worked out at 0.33. Also, the Fraction change in the assay on P388 [4] is reported as -26%. Moreover, the Selectivity index in the assay on CEM-SS [8] amounted to 5.6. Moreover, the Ratio with P388 [9] is reported as more than 28.
For the compound `COC1C(CO)OC(n2c3ccc(Br)cc3c3c4c(c5c6cc(Br)ccc6[nH]c5c32)C(=O)N(C)C4=O)C(O)C1O` (configuration not stated), the “Whole-cell fluorescence relative to free drug” value with P388 [1] was 0.46. Moreover, the Activity with P388 [2] came out at 0.24. Besides, the IC50 is more than 15 µM in the assay with P388CPT5, 1170 nM with CEM-SS [3] and 4900 nM in the assay on P388 [5]. The MIC is more than 74 µM with Bacillus cereus and more than 15000 nM in [7]. In the assay on P388 [4], the Fraction change was found to be 13%. The same compound returned a CC50 in the assay with CEM-SS [6] of 1.49 µM. In the assay with CEM-SS [8], the Selectivity index was 1.3. Also, the Ratio in the assay with P388 [9] was more than 3.
In the case of `CO[C@H]1[C@H](O)[C@@H](O)[C@H](n2c3c(Cl)cccc3c3c4c(c5c6cccc(Cl)c6[nH]c5c32)C(=O)NC4=O)O[C@@H]1CO` [REBECCAMYCIN], the “Whole-cell fluorescence relative to free drug” value with P388 [1] was 1.29. The Activity with P388 [2] worked out at 0.81. For the same compound, in the assay on P388 [4], the Fraction change worked out at 29%. Besides, in the assay on CEM-SS [8], the Selectivity index came to 2 SI. In the assay on P388 [9], the Ratio is on record as 8.5.
Compound `CO[C@H]1[C@H](O)[C@@H](O)[C@H](n2c3ccccc3c3c4c(c5c6ccccc6[nH]c5c32)C(=O)OC4=O)O[C@@H]1CO` had a Selectivity index in the assay with CEM-SS [8] of more than 1.98 SI. The Ratio in the assay with P388 [9] is on record as more than 3.1.
`CO[C@H]1[C@H](O)[C@@H](O)[C@H](n2c3c(Cl)cccc3c3c4c(c5c6cccc(Cl)c6[nH]c5c32)C(=O)N(C)C4=O)O[C@@H]1CO`: in the assay with CEM-SS [3], inhibition was half-maximal at 4900 nM (IC50). Further, in the assay on CEM-SS [6], the CC50 was 8 µM. The compound further came in with a Selectivity index in the assay on CEM-SS [8] of 1.6.
For `CO[C@H]1[C@H](O)[C@@H](O)[C@H](n2c3ccccc3c3c4c(c5c6ccccc6[nH]c5c32)C(=O)N(C)C4=O)O[C@@H]1CO`, the IC50 in the assay with CEM-SS [3] was found to be 4000 nM; with P388 [5] it was 670 nM. This compound also yielded a CC50 in the assay on CEM-SS [6] of 7.9 µM. This compound also had a Selectivity index in the assay on CEM-SS [8] of 2.
`CO[C@H]1[C@H](O)[C@@H](O)[C@H](n2c3ccc(Br)cc3c3c4c(c5c6cc(Br)ccc6[nH]c5c32)C(=O)OC4=O)O[C@@H]1CO` registered a Selectivity index in the assay with CEM-SS [8] of 1.9. Also, in the assay on P388 [9], the Ratio stood at 8.3.
